# Laboratory results reported in publication PMC8923172 (Antimicrobial Agents and Chemotherapy, 2022).
# Marks after values point to notes of the source that are not given here. Residues, ends and D or L forms follow the SMILES beside them.
# Assays:
# [1] = Single- and multiple-dose i.v. pharmacokinetics in cynomolgus monkeys; format: in vivo, cynomolgus monkeys (Macaca fascicularis); conditions: for Cmax: 1-h i.v. infusion; for Cmax / AUC0-∞ / AUCτ / CL / λz / Vss / MRT: mean (SD); for MRT: MRTinf
# [2] = Toxicity studies in cynomolgus monkeys: mortality, MTD, NOAEL; format: in vivo
# Summary of the method: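 Cynomolgus monkeys were studied in two designs. Non-GLP range-finding: single ascending i.v. doses (0.3-10 mg/kg), then 15 mg/kg daily for 7 days, 1/sex; MTD was based on mortality, clinical observations and body weight. GLP: 0, 5, 10 or 15 mg/kg/day for 10 days by 60-min infusion, with a recovery group. NOAEL drew on clinical signs, clinical pathology and histopathology.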
# [3] = Hematology of cynomolgus monkeys at the end of treatment; format: in vivo; conditions: female, median (IQR)
# Summary of the method: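 GLP 10-day study in male and female cynomolgus monkeys (n = 3-5/sex/group) dosed once daily with 0 (placebo), 5, 10 or 15 mg/kg test compound by i.v. infusion over 60 ± 5 min. Hematology, serum chemistry and coagulation were taken at end of treatment and reported as median (IQR). Dose groups were compared by Kruskal-Wallis with Dunn's multiple comparison test.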
# [4] = both, cynomolgus monkey, plasma, iv, 15 mg/kg/day
smiles,measurement,setting,value
"CC[C@H](C)[C@@H]1NC(=O)[C@@H]2CSSC[C@H](NC(=O)[C@H](CCCNC(=N)N)NC(=O)[C@@H]3CSSC[C@H](NC1=O)C(=O)N[C@@H]([C@@H](C)O)C(=O)N[C@@H](CCCNC(=N)N)C(=O)NCC(=O)N[C@@H](Cc1ccccc1)C(=O)N3)C(=O)N[C@@H](CC(C)C)C(=O)N[C@H]1CSSC[C@H](NC(=O)[C@H](C(C)C)NC(=O)CNC(=O)[C@H](CCCNC(=N)N)NC(=O)[C@H](CCCNC(=N)N)NC1=O)C(=O)N[C@@H](CCCNC(=N)N)C(=O)N2 [RTD-1, Rhesus theta (θ) defensin-1] (HELM PEPTIDE1{G.F.C.R.C.L.C.R.R.G.V.C.R.C.I.C.T.R}$PEPTIDE1,PEPTIDE1,3:R3-16:R3|PEPTIDE1,PEPTIDE1,5:R3-14:R3|PEPTIDE1,PEPTIDE1,7:R3-12:R3|PEPTIDE1,PEPTIDE1,1:R1-18:R2$$$V2.0)",Cmax,"[1]; 0.3 mg/kg Day 1, n=2",582 (109) ng/mL
same,AUC0-∞,"[1]; 0.3 mg/kg Day 1, n=2",617 (137) ng · h/mL
same,AUCτ,"[1]; 0.3 mg/kg Day 1, n=2",591 (145) ng · h/mL
same,CL,"[1]; 0.3 mg/kg Day 1, n=2",498 (111) mL/h/kg
same,λz,"[1]; 0.3 mg/kg Day 1, n=2",0.523 (0.119) h^−1
same,Cmax,"[1]; 1 mg/kg Day 1, n=2","2,560 (820) ng/mL"
same,AUC0-∞,"[1]; 1 mg/kg Day 1, n=2","3,875 (973) ng · h/mL"
same,AUCτ,"[1]; 1 mg/kg Day 1, n=2","3,818 (961) ng · h/mL"
same,CL,"[1]; 1 mg/kg Day 1, n=2",266 (66.9) mL/h/kg
same,λz,"[1]; 1 mg/kg Day 1, n=2",0.251 (0.035) h^−1
same,AUCτ,"[1]; 3 mg/kg Day 1, n=2","10,334 (2,239) ng · h/mL"
same,λz,"[1]; 3 mg/kg Day 1, n=2",0.078 (0.017) h^−1
same,Cmax,"[1]; 5 mg/kg Day 1, n=6","10,700 (2,455) ng/mL"
same,AUCτ,"[1]; 5 mg/kg Day 1, n=6","27,160 (4,286) ng · h/mL"
same,λz,"[1]; 5 mg/kg Day 1, n=6",0.323 (0.016) h^−1
same,AUCτ,"[1]; 5 mg/kg Day 10, n=6","38,936 (9,829) ng · h/mL"
same,CL,"[1]; 5 mg/kg Day 10, n=6",136 (36.5)# mL/h/kg
same,λz,"[1]; 5 mg/kg Day 10, n=6",0.157 (0.009)# h^−1
same,accumulation: mean AUCτ day 10 vs mean AUC0-∞ day 1,[1]; 5 mg/kg/day,approximately 1.4 fold
same,Cmax,"[1]; 10 mg/kg Day 1, n=8","26,675 (8,240) ng/mL"
same,AUCτ,"[1]; 10 mg/kg Day 1, n=8","76,083 (23,562) ng · h/mL"
same,CL,"[1]; 10 mg/kg Day 1, n=8",143 (48.2)* mL/h/kg
same,λz,"[1]; 10 mg/kg Day 1, n=8",0.192 (0.034)* h^−1
same,AUCτ,"[1]; 10 mg/kg Day 10, n=6","117,529 (26,077) ng · h/mL"
same,CL,"[1]; 10 mg/kg Day 10, n=6",88.5 (18.5)* mL/h/kg
same,Vss,"[1]; 10 mg/kg Day 10, n=6",624 (88.2) mL/kg
same,λz,"[1]; 10 mg/kg Day 10, n=6",0.120 (0.018)* h^−1
same,accumulation: mean AUCτ day 10 vs mean AUC0-∞ day 1,[1]; 10 mg/kg/day,~1.5 fold
same,Cmax,"[1]; 15 mg/kg Day 1, n=12","46,458 (15,247)† ng/mL"
same,AUCτ,"[1]; 15 mg/kg Day 1, n=12","138,135 (34,942) ng · h/mL"
same,CL,"[1]; 15 mg/kg Day 1, n=12",114 (25.7) mL/h/kg
same,Vss,"[1]; 15 mg/kg Day 1, n=12",629 (176)† mL/kg
same,λz,"[1]; 15 mg/kg Day 1, n=12",0.149 (0.019)† h^−1
same,AUCτ,"[1]; 15 mg/kg Day 4, n=2","139,595 (2,366) ng · h/mL"
same,λz,"[1]; 15 mg/kg Day 4, n=2",0.072 (0.020) h^−1
same,AUCτ,"[1]; 15 mg/kg Day 7, n=2","154,149 (12,406) ng · h/mL"
same,λz,"[1]; 15 mg/kg Day 7, n=2",0.071 (0.017) h^−1
same,Cmax,"[1]; 15 mg/kg Day 10, n=9","32,233 (13,933)† ng/mL"
same,AUCτ,"[1]; 15 mg/kg Day 10, n=9","173,315 (67,934) ng · h/mL"
same,Vss,"[1]; 15 mg/kg Day 10, n=9","1,139 (411)† mL/kg"
same,λz,"[1]; 15 mg/kg Day 10, n=9",0.078 (0.020)† h^−1
same,MRT,"[1]; both, cynomolgus monkey, plasma, iv, 0.3 mg/kg, 0.3 mg/kg Day 1, n=2",1.24 h
same,MRT,"[1]; both, cynomolgus monkey, plasma, iv, 1 mg/kg, 1 mg/kg Day 1, n=2",1.82 h
same,MRT,"[1]; both, cynomolgus monkey, plasma, iv, 3 mg/kg, 3 mg/kg Day 1, n=2",4.3 h
same,MRT,"[1]; both, cynomolgus monkey, plasma, iv, 5 mg/kg, 5 mg/kg Day 1, n=6",2.94 h
same,MRT,"[1]; both, cynomolgus monkey, plasma, iv, 5 mg/kg, 5 mg/kg Day 10, n=6",4.84 h
same,MRT,"[1]; both, cynomolgus monkey, plasma, iv, 10 mg/kg, 10 mg/kg Day 1, n=8",4.4 h
same,MRT,"[1]; both, cynomolgus monkey, plasma, iv, 10 mg/kg, 10 mg/kg Day 10, n=6",7.2 h
same,MRT,"[1]; both, cynomolgus monkey, plasma, iv, 15 mg/kg, 15 mg/kg Day 1, n=12",5.48 h
same,MRT,"[1]; both, cynomolgus monkey, plasma, iv, 15 mg/kg, 15 mg/kg Day 4, n=2",11.8 h
same,MRT,"[1]; both, cynomolgus monkey, plasma, iv, 15 mg/kg, 15 mg/kg Day 7, n=2",12.3 h
same,MRT,"[1]; both, cynomolgus monkey, plasma, iv, 15 mg/kg, 15 mg/kg Day 10, n=9",12 h
same,level at 288 h,[1]; [4],537 ng/mL
same,level at 576 h,[1]; [4],12.5 ng/mL
same,time plasma concentrations detectable post-end of infusion,[1]; single dose of 0.3 or 1 mg/kg,up to 12 h
same,mortality,"[2]; GLP 10-day repeat-dose TK study, any dose level (5-15 mg/kg/day)",no mortality or unscheduled euthanasia
same,NOAEL,[2]; GLP 10-day repeat-dose i.v.,15 mg/kg/day
same,"Basophils, absolute",[3]; 5 mg/kg/day,0.05 (0.01) 10^3/mm^3
same,"Eosinophils, absolute",[3]; 5 mg/kg/day,0.32 (0.27) 10^3/mm^3
same,Hematocrit,[3]; 5 mg/kg/day,43.80 (3.15) %
same,Hemoglobin,[3]; 5 mg/kg/day,12.90 (0.35) g/dL
same,"LUC, absolute",[3]; 5 mg/kg/day,0.11 (0.02) 10^3/mm^3
same,"Lymphocytes, absolute",[3]; 5 mg/kg/day,3.40 (1.18) 10^3/mm^3
same,MCH,[3]; 5 mg/kg/day,21.20 (1.10) pg
same,MCHC,[3]; 5 mg/kg/day,29.50 (1.35) g/dL
same,MCV,[3]; 5 mg/kg/day,69.20 (1.70) fL
same,"Monocytes, absolute",[3]; 5 mg/kg/day,0.53 (0.21) 10^3/mm^3
same,"Neutrophils, absolute",[3]; 5 mg/kg/day,6.43 (2.10) 10^3/mm^3
same,Platelets,[3]; 5 mg/kg/day,576.00 (58.00) 10^3/mm^3
same,RBC,[3]; 5 mg/kg/day,6.05 (0.47) 10^6/mm^3
same,RDW,[3]; 5 mg/kg/day,15.10 (0.50) %
same,"Reticulocytes, absolute",[3]; 5 mg/kg/day,53.60 (17.00) 10^9/L
same,WBC,[3]; 5 mg/kg/day,12.70 (2.30) 10^3/mm^3
same,"Basophils, absolute",[3]; 10 mg/kg/day,0.06 (0.04) 10^3/mm^3
same,"Eosinophils, absolute",[3]; 10 mg/kg/day,0.40 (0.06) 10^3/mm^3
same,Hematocrit,[3]; 10 mg/kg/day,38.50 (4.60) %
same,Hemoglobin,[3]; 10 mg/kg/day,10.70 (1.25) g/dL
